Active and inactive are the calls of the source.

For series [1], the system named is RKO. Nature of the series: Induction of thymidylate kinase expression in human RKO cells expressing Tet-On gene after 48 hrs by Western blotting. In kind it is functional, cell-based. A digest of the protocol: (§1)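 Tet-On TMPK RKO cells were grown with doxycycline at 0, 50 or 3,000 ng/ml to induce TMPK. Expression was assessed by Western blotting with actin as the internal control.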
Background: Immunoblotting shows a protein as a band on a membrane.

For series [2], the system named is RKO. Kind of series: Induction of thymidylate kinase expression in human RKO cells expressing Tet-On gene after 48 hrs by Western blotting relative to control. The series is classed as functional. A digest of the protocol:
as §1

Series [3] deals with RKO. Nature of the series: Induction of 3-phosphoglycerate kinase expression in human RKO cells expressing Tet-On gene at 100 ng/ml after 72 hrs by Western blotting relative to control.
Series [4] relates to Human immunodeficiency virus 1. Kind of series: Antiviral activity against 0.1 MOI HIV1 3B in 24 hrs pretreated human TZM-b1 cells infected 48 hrs post drug removal assessed as inhibition of viral replication at 0.04 to 0.18 uM measured 24 hrs postinfection by luciferase assay. The series is classed as functional, organism-based. An outline of the steps:
(§2)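 TZM-bl cells (kept in DMEM) were plated at 0.5 x 10^4 per well in phenol red-free RPMI 1640 and left to adhere 15-18 h at 37°C. They were then exposed to drug for 24 h with quintuple wells per concentration. Medium was changed to remove drug, and cells were infected with HIV-1 IIIB at MOI 0.1 at 0, 24 or 48 h after removal. Luciferase was read 24 h post-infection after subtracting the uninfected background. Inhibition is expressed relative to drug-free control wells.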

In series [5] the test system is Human immunodeficiency virus 1. Kind of series: Antiviral activity against 0.1 MOI HIV1 3B infected in human TZM-b1 cells assessed as inhibition of viral replication after 24 hrs by luciferase assay. The series is classed as functional, organism-based. A digest of the protocol:
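TZM-bl cells in phenol red-free RPMI 1640 were infected with HIV-1 IIIB (MOI 0.1) at the time of adding drug at various concentrations, and drug and virus stayed together for 24 h. Lysate luciferase was measured with uninfected background subtracted, in quintuple wells. Inhibition was the mean signal relative to drug-free infected cells.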

The test system of series [6] is Human immunodeficiency virus 1. Kind of series: Antiviral activity against 0.1 MOI HIV1 3B infected in human TZM-b1 cells assessed as inhibition of viral replication at 0.18 uM after 24 hrs by luciferase assay. In kind it is functional. To be noted: Human immunodeficiency virus 1, 3B, TZM-b1, 24 h. An outline of the steps: (§3)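 TZM-bl cells were plated at 0.5 x 10^4 per well in phenol red-free RPMI 1640 and allowed to adhere 15-18 h at 37°C. After a medium change, drug was added with quintuple wells per concentration, and cells were infected at the same time with HIV-1 IIIB at MOI 0.1. After 24 h, cells were lysed and luciferase was read minus the uninfected background. Values are percentage of mean luminescence in drug-free wells.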

Series [7] deals with Human immunodeficiency virus 1. Kind of series: Antiviral activity against 0.1 MOI HIV1 3B infected in human TZM-b1 cells assessed as inhibition of viral replication at 0.14 uM after 24 hrs by luciferase assay. The series is classed as functional. To be noted: Human immunodeficiency virus 1, 3B, TZM-b1, 24 h. A digest of the protocol:
as §3

Series [8] can be described thus: Half life in plasma of HIV1-infected patient administered as single dose. The series is classed as ADME, cell-free. To be noted: human.
For series [9], the system named is Human immunodeficiency virus 1. Nature of the series: Antiviral activity against 0.1 MOI HIV1 3B in 24 hrs pretreated human TZM-b1 cells infected 24 hrs post drug removal assessed as inhibition of viral replication at 0.04 to 0.18 uM measured 24 hrs postinfection by luciferase assay. The series is classed as functional, organism-based. A digest of the protocol:
as §2

Series [10] deals with Human immunodeficiency virus 1. Nature of the series: Antiviral activity against 0.1 MOI HIV1 3B infected in human TZM-b1 cells assessed as inhibition of viral replication at 0.11 uM after 24 hrs by luciferase assay. In kind it is functional. To be noted: Human immunodeficiency virus 1, 3B, TZM-b1, 24 h. An outline of the steps: as §3
The nature of series [11]: Half life in plasma of HIV1-infected patient. In kind it is ADME, cell-free. To be noted: human.
Series [12] has as its system Human immunodeficiency virus 1. Kind of series: Antiviral activity against 0.1 MOI HIV1 3B in 24 hrs pretreated human TZM-b1 cells infected 0 hr post drug removal assessed as inhibition of viral replication at 0.18 uM measured 24 hrs postinfection by luciferase assay. The series is classed as functional. To be noted: Human immunodeficiency virus 1, 3B. A digest of the protocol: as §2

In series [13] the target is Human immunodeficiency virus type 1 reverse transcriptase (Human immunodeficiency virus 1) (UniProt Q72547). Kind of series: Ratio of Ki to Km for HIV1 reverse transcriptase.
Substrate in series [14]: Cc1cn([C@H]2C[C@H](N=[N+]=[N-])[C@@H](CO)O2)c(=O)[nH]c1=O
To be noted: Homo sapiens; H9.

Substrate in series [15]: Cc1cn([C@H]2C[C@H](N=[N+]=[N-])[C@@H](CO)O2)c(=O)[nH]c1=O
To be noted: Homo sapiens; H9. This is another data set of the same source.

As to `C[C@H]1c2cccc(O)c2C(=O)C2=C(O)[C@]3(O)C(=O)C(C(N)=O)=C(O)[C@@H](N(C)C)[C@@H]3[C@@H](O)[C@@H]21.O` [DOXYCYCLINE], in the series with RKO [1], the Activity result is “Dose-dependent effect”. For the same molecule, the entries for the “fold change (FC)” value in the series on RKO [2] and in the series on RKO [3] were 5 and 3, respectively.
What is called inhibition is the relative decrease from the control value, in per cent. What is called half-life is the time needed for the level to fall by half in the phase considered. The low end stands for fast loss, the high end for slow loss. With `Cc1ccnc2c1NC(=O)c1cccnc1N2C1CC1` [NEVIRAPINE], the inhibition result in [4] and in series [9] was “inactive” each time. Further, the inhibition entry in series [5] was “Dose-dependent effect”. Moreover, the inhibition at 0.18 µM in [6] is 50%; in [12] it was under 50%. Also, the inhibition at 0.14 µM in series [7] was determined as 50%. Besides, the half-life in series [8] and in series [11] was 30 h in each case. Further, the inhibition at 0.11 µM in series [10] is 50%.
`C#C[C@@]1(COP(=O)(O)OP(=O)(O)OP(=O)(O)O)C=C[C@H](n2cc(C)c(=O)[nH]c2=O)O1`: the Ki/Km in series [13] is 0.15.

B1: Thymidine kinase, cytosolic (Homo sapiens), P04183 (protein)
chain: MSCINLPTVLPGSPSKTRGQIQVILGPMFSGKSTELMRRVRRFQIAQYKCLVIKYAKDTRYSSSFCTHDRNTMEALPACLLRDVAQEALGVAVIGIDEGQFFPDIVEFCEAMANAGKTVIVAALDGTFQRKPFGAILNLVPLAESVVKLTAVCMECFREAAYTKRLGTEKEVEVIGGADKYHSVCRLCYFKKASGQPAGPDNKENCPVPGKPGEAVAARKLFAPQQILQCSPAN
As usually defined, the Km is the concentration of substrate that gives half-maximal velocity. Consider B1, for which the Km amounted to 3 µM in series [14] and 2.9 µM in [15].

These data come from ChEMBL document CHEMBL1137646, “Intracellular metabolism and persistence of the anti-human immunodeficiency virus activity of 2',3'-didehydro-3'-deoxy-4'-ethynylthymidine, a novel thymidine analog” (Antimicrob Agents Chemother, 2007).
